Compound activity from PubChem BioAssay.
Compounds with a hit are over-represented: about 3.1% of the library has one in this group of screens.
HIV Env fusion – inhibitors of HIV-1 Env-driven cell-cell fusion, primary screen, HeLa-JRFL effector, CEM21 target cells, luciferase; inhibition, % at 12.3 µM; actives 1.1% (n = 360,000);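 active means mean replicate inhibition score of at least 50 and every replicate individually at or above 50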;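 further: 0% = plate neutral controls and 100% = maraviroc near 300 nM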
GSIS activator – GLuc luminescence reporter in INS-1E cells, primary screen for activators of glucose-dependent secretion of insulin | INS-1E GLuc reporter insulin secretion, 2-3 h | activation, % at 16.6 µM | actives 0.61% (n = 370,000);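 active means lowest replicate activation of at least 40%, so every replicate reaches that level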;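 further: 0% = median of neutral control wells and 100% = median of IBMX positive control wells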
Cneo AK release – Cryptococcus neoformans cell lysis inducers, primary screen, AK release luminescence, single concentration; C. neoformans lysis, adenylate kinase release luminescence, 4 h; normalised: neutral wells 0, clomiphene wells 100; lysis activity, % at 15 µM; actives 0.2% (n = 360,000); AID 651654, 2012;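 active means mean lysis activity across replicates of at least 80%, whatever share of replicates individually reach that level; inactive means mean lysis activity below 80%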
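Test system: log-phase Cryptococcus neoformans yeast cells; Quantity: yeast cell density of 5 × 10^6 cells/mL; Buffer or medium: YPD; Doses: single compound concentration per well; Timing: 4 h at 37 °C static, read 1 h later; Measured by: AK luminescence; Read-out basis: lysis from increased AK signal; Control set: Clomiphene as positive control.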
rRNA inh HTS – reduced GFP signal of wild-type E. coli, primary screen, bacterial rRNA inhibitor project, GFP/RFP fluorescence, OD600, single point; AID 720706, 2013; E. coli WT GFP vs humanized-ribosome RFP mutants, 24 h; hits give low values; DMSO median 0, no signal -100; GFP signal change (wild-type ribosome), % (test concentration not listed); actives 1.6% (n = 350,000);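 active means significant combined selectivity score with lowered wild-type GFP, culture density cut under 30%, mutant RFP and density less affected; inactive means any of these conditions unmet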
F508del corr – F508del CFTR correction, initial screen, CFBE line, single point; CFBE cells, YFP halide quenching; stimulated with forskolin plus potentiator P3; % fluorescence drop versus neutral controls; activity (quench increase), % at 7.58 µM; actives 0.36% (n = 350,000); AID 720511, 2013;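 active means mean added fluorescence quench of at least 8% versus neutral control, with both replicates also reaching 8%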;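 further: cells transiently co-express mutant CFTR-F508del with the halide-sensitive YFP; corrector assay measuring rescue of mutant channel to the surface after 24 h compound exposure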
miR-122 sensor – miR-122 Renilla sensor signal increase in Huh7, primary screen, miR-122 inhibitor project, cell-based, single point, plate reader | Huh7 miR-122 Renilla luciferase sensor, 48 h; neutral wells = 0, positive control = 100 | activation (reporter increase), % at 12.5 µM | actives 0.3% (n = 340,000);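 active means mean replicate activation score at least 90 and every replicate individually at or above 90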;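 further: higher luciferase means less miR-122 activity so hits act as miR-122 inhibitors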
Numbers without * were called inactive; ? = inconclusive; . = no result shown; [ ] = another dose, or the depositor's remark.

SMILES | HIV Env fusion | GSIS activator | Cneo AK release | rRNA inh HTS | F508del corr | miR-122 sensor
O=C(C1CCCCC1)N1CC2(C1)[C@@H](c1ccccc1)[C@@H](CO)N2Cc1ccccc1F | . | -26 | . | -25 | 0 | .
CCCN1C[C@@H](C)[C@H](OC)CN(C)C(=O)c2cc(NC(=O)Nc3c(C)noc3C)ccc2OC[C@H]1C | . | -7 | 31 | 1 | 1 | .
COc1ccc(S(=O)(=O)N2CCCCCC2)cc1NC(=O)CN(C)Cc1ccc2c(c1)OCO2 | 58* | -11 | -1 | -10 | 4 | 46
C[C@H](CO)N1C[C@H](C)[C@H](CN(C)Cc2ccc(C(=O)Nc3ccccc3N)cc2)Oc2ccc(NC(=O)Nc3cccc4ccccc34)cc2CC1=O | -24[16.7 µM] | -8 | -1 | -2 | 4 | 96*[16.7 µM]
C[C@@H]1CCCCO[C@@H](CN(C)C(=O)Cc2ccccc2)[C@H](C)CN([C@H](C)CO)C(=O)c2cc(NS(=O)(=O)c3ccc(Cl)cc3)ccc2O1 | -1[16.7 µM] | -30 | -1 | -3 | 1 | -14[16.7 µM]
CC(C)NC(=O)N(C)C[C@@H]1Oc2ccc(NC(=O)Nc3ccc4c(c3)OCO4)cc2C(=O)N([C@H](C)CO)C[C@H]1C | . | 24 | -2 | 3 | 1 | -2[16.7 µM]
C/C(N)=C(/C#N)C(=O)CSc1nc2ccccc2c(=O)n1Cc1ccc(F)cc1 | 67* | 9 | 0 | -12 | 2 | 6
O=C(c1ccccn1)N1C[C@H]2[C@@H](c3ccccc31)[C@@H](CO)N2C(=O)c1ccccn1 | . | 10 | 1 | -1 | 4 | -4[16.7 µM]
C[C@H]1CN([C@@H](C)CO)C(=O)c2ccccc2-c2ccccc2CO[C@@H]1CN(C)S(=O)(=O)c1ccccc1 | . | -10 | . | 8 | . | .
Cc1ccccc1C(=O)NNC(=O)Cc1cccc2ccccc12 | . | 22 | -4 | -41* | -4 | -2
O=C(N[C@H]1CC[C@@H](CCn2cc(-c3ccccc3)nn2)O[C@@H]1CO)c1cnccn1 | 1[16.7 µM] | 9 | 93* | 3 | -1 | .
Cc1ccc(C(=O)N2CCN(c3ncnc4c(C)csc34)CC2)cc1 | -6 | 4 | 3 | -17 | -2 | -5
CCCCNC(=O)C(=O)Nc1ccc2c(c1)N(S(=O)(=O)c1cccs1)CCC2 | -5 | . | -1 | 2 | 11* | 6
CO[C@H](CN(C)C(=O)c1cnccn1)[C@@H](C)CN([C@H](C)CO)S(=O)(=O)c1ccc(Cl)cc1 | . | -5 | 9 | 2 | -1 | .
O=C(NCC1OCCc2ccccc21)c1ccc(NC(=O)c2ccc(Cl)cc2Cl)cc1 (centres undefined) | 19 | 267* | 2 | . | . | 0
COc1ccc(Nc2cc(C)nc3nc(C)nn23)c(OC)c1 | -3 | 12 | 1 | 6 | -5 | -2
C[C@@H]1CN([C@@H](C)CO)C(=O)c2cc(NC(=O)CCN3CCOCC3)ccc2O[C@@H]1CN(C)Cc1ccc(C(=O)O)cc1 | . | 5 | 95* | 2 | -3 | 10[16.7 µM]
CC(C)c1cccc(-c2csc(C(O)c3ccco3)n2)c1 (centres undefined) | -24 | . | 2 | -4 | 8.9* | 1
CC(C)Cc1ccc(C(C)C(=O)Nc2ccc(O)cc2)cc1 (centres undefined) | 4 | -12 | 1 | -27 | -1 | .
CCCNC(=O)Nc1ccc2c(c1)C(=O)N(C)C[C@@H](OC)[C@H](C)CN(C(=O)C1CCC1)[C@H](C)CO2 | . | -5 | -3 | 5 | -1 | 1[16.7 µM]
CNC[C@@H]1Oc2ccc(NC(=O)Nc3ccc(F)cc3)cc2CC(=O)N([C@H](C)CO)C[C@@H]1C | . | -10 | -1 | 4 | -2 | -4[16.7 µM]
CN(CCOc1ccccc1)CC(=O)Nc1ccc(Cl)c(S(=O)(=O)N(C)C)c1 | 22 | -37 | . | -37* | . | .
CN1C(=O)c2cc(NC(=O)Nc3ccccc3Cl)ccc2OC[C@@H]2O[C@H](CC(=O)O)CC[C@H]21 | -4[16.7 µM] | 3 | 3 | 3 | -3 | 17[16.7 µM]
O=C(Cc1ccncc1)NCC[C@H]1CC[C@H](NS(=O)(=O)c2ccccc2Cl)[C@@H](CO)O1 | -5[16.7 µM] | -5 | 1 | 0 | 2 | .
C[C@@H]1CCCCO[C@@H](CN(C)Cc2ccc(C(F)(F)F)cc2)[C@@H](C)CN([C@H](C)CO)C(=O)c2cc(NC(=O)Nc3ccc(F)cc3)ccc2O1 | -19[16.7 µM] | -6 | 44 | 4 | -1 | -4[16.7 µM]
SMILES | HIV Env fusion | GSIS activator | Cneo AK release | rRNA inh HTS | F508del corr | miR-122 sensor
CN1CCN(c2ccc(NC(=O)c3ccc(-c4ccc(Cl)cc4)o3)cc2)CC1 | -63 | -28 | 9 | -2 | 0 | 35
O=C1N[C@H](Cc2ccccc2)COCc2cn(nn2)CC[C@@H]1Cc1cccc(F)c1 | . | 17 | . | 7 | . | .
CCC(=O)Nc1nnc(Sc2ccc(N(C)C)cc2)s1 | . | 50* | . | . | . | 3
CN1CCN(C(=O)C[C@H]2C=C[C@H](NC(=O)Cc3ccccn3)[C@H](CO)O2)CC1 | 4[16.7 µM] | 0 | -2 | 1 | 0 | 3[16.7 µM]
CO[C@@H]1CC[C@@H]2CCOc3ccc(C#N)cc3C(=O)N(C)CCCC(=O)N(C)C[C@@H]1O2 | 6[16.7 µM] | 6 | 58 | 3 | . | .
COc1ccc(-c2ccc(SCc3cccnc3)nn2)cc1OC | -4 | 47* | . | -26 | 4 | .
Cc1ccc2nc(C3CCN(S(=O)(=O)c4ccc5ccccc5c4)CC3)[nH]c2c1 | ? | -42 | 6 | -29* | . | -5
CCSC(=O)N1c2ccc(OC)cc2C=CC1C#N (centres undefined) | -205 | . | . | -10 | 15* | 30
CO[C@@H]1CC[C@H]2CCOc3ccc(C#N)cc3C(=O)N(C)[C@H](C)C(=O)N(C)C[C@H]1O2 | -8[16.7 µM] | 5 | 7 | 0 | . | .
NC(=O)c1ccsc1NC(=O)COC(=O)CNC(=O)c1ccc(Cl)cc1 | 10 | 50* | 1 | 15 | -2 | 0
Cc1cc(C(C)(C)CC(C)(C)C)ccc1OCCOCC[N+](C)(C)Cc1ccccc1 | 31 | 333* | 11 | . | 5 | -58
CCN(CC)CCn1nc2c3c(cccc3c1=O)-c1ccccc1-2 | -234 | 16 | . | -23 | 18* | .
